Test system: Fibroblast
Assay: Multiplex assay against human fibroblast
Type: toxicity, cell-based
Summary of the method: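 Per cents of healthy-nucleus cells form the tubulin, mitochondrial-mass and membrane-permeability phenotype values. Live cells were stained at seeding with Hoechst33342, BioTracker Green Microtubule Cytoskeleton Dye, MitoTracker Red and Annexin V Alexa Fluor 680. After compound addition they were imaged on a CQ1 microscope at 37°C and 5% CO2, and CellPathfinder machine-learning gating split them into Hoechst high-intensity objects or normal cells, normal cells into healthy, pyknosed or fragmented nuclei, and pyknosed cells into mitotic or apoptotic.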

[1] = 12 h, 1 µM, compound concentration 1 uM, replicate 1
[2] = 12 h, 1 µM, compound concentration 1 uM, replicate 2
[3] = 12 h, 10 µM, compound concentration 10 uM, replicate 1
[4] = 12 h, 10 µM, compound concentration 10 uM, replicate 2
[5] = 24 h, 1 µM, compound concentration 1 uM, replicate 1
[6] = 24 h, 1 µM, compound concentration 1 uM, replicate 2
[7] = 24 h, 10 µM, compound concentration 10 uM, replicate 1
[8] = 24 h, 10 µM, compound concentration 10 uM, replicate 2
[9] = 48 h, 1 µM, compound concentration 1 uM, replicate 1
[10] = 48 h, 1 µM, compound concentration 1 uM, replicate 2
[11] = 48 h, 10 µM, compound concentration 10 uM, replicate 1
[12] = 48 h, 10 µM, compound concentration 10 uM, replicate 2

## Cc1c(-c2ccc(O)cc2)n(Cc2ccc(OCCN3CCCCCC3)cc2)c2ccc(O)cc12 [BAZEDOXIFENE]
[1]
  Population Apoptotic (%): 69%
  Population Fragmented Nuclei (%): 27%
  Population Healthy Nuclei (%): 33%
  Population Hoechst High Intensity Objects (%): 13%
  Population Membrane Permeable-Phenotype (%): 16%
  Population Mitochondria Different-Phenotype (%): 19%
  Population Mitotic Cells (%): 30%
  Population Normal (%): 86%
  Population Pyknosed Nuclei (%): 39%
  Population Tubulin-Different-Phenotype (%): 58%
  Total Cell Count: 106
[2]
  Population Apoptotic (%): 0%
  Population Fragmented Nuclei (%): 13%
  Population Healthy Nuclei (%): 81%
  Population Hoechst High Intensity Objects (%): 10%
  Population Membrane Permeable-Phenotype (%): 5%
  Population Mitochondria Different-Phenotype (%): 20%
  Population Mitotic Cells (%): 100%
  Population Normal (%): 89%
  Population Pyknosed Nuclei (%): 4%
  Population Tubulin-Different-Phenotype (%): 17%
  Total Cell Count: 48
[3]
  Population Apoptotic (%): 72%
  Population Fragmented Nuclei (%): 27%
  Population Healthy Nuclei (%): 36%
  Population Hoechst High Intensity Objects (%): 26%
  Population Membrane Permeable-Phenotype (%): 12%
  Population Mitochondria Different-Phenotype (%): 35%
  Population Mitotic Cells (%): 27%
  Population Normal (%): 73%
  Population Pyknosed Nuclei (%): 36%
  Population Tubulin-Different-Phenotype (%): 85%
  Total Cell Count: 149
[4]
  Population Apoptotic (%): 60%
  Population Fragmented Nuclei (%): 7%
  Population Healthy Nuclei (%): 56%
  Population Hoechst High Intensity Objects (%): 2%
  Population Membrane Permeable-Phenotype (%): 26%
  Population Mitochondria Different-Phenotype (%): 100%
  Population Mitotic Cells (%): 40%
  Population Normal (%): 97%
  Population Tubulin-Different-Phenotype (%): 100%
  Total Cell Count: 42
[5]
  Population Apoptotic (%): 80%
  Population Fragmented Nuclei (%): 27%
  Population Healthy Nuclei (%): 49%
  Population Hoechst High Intensity Objects (%): 14%
  Population Membrane Permeable-Phenotype (%): 22%
  Population Mitochondria Different-Phenotype (%): 8%
  Population Mitotic Cells (%): 19%
  Population Normal (%): 85%
  Population Pyknosed Nuclei (%): 23%
  Population Tubulin-Different-Phenotype (%): 46%
  Total Cell Count: 106
[6]
  Population Apoptotic (%): 11%
  Population Fragmented Nuclei (%): 8%
  Population Healthy Nuclei (%): 75%
  Population Hoechst High Intensity Objects (%): 3%
  Population Membrane Permeable-Phenotype (%): 2%
  Population Mitochondria Different-Phenotype (%): 6%
  Population Mitotic Cells (%): 88%
  Population Normal (%): 96%
  Population Pyknosed Nuclei (%): 15%
  Population Tubulin-Different-Phenotype (%): 15%
  Total Cell Count: 60
[7]
  Population Apoptotic (%): 62%
  Population Fragmented Nuclei (%): 20%
  Population Healthy Nuclei (%): 37%
  Population Hoechst High Intensity Objects (%): 23%
  Population Membrane Permeable-Phenotype (%): 12%
  Population Mitochondria Different-Phenotype (%): 71%
  Population Mitotic Cells (%): 37%
  Population Normal (%): 76%
  Population Pyknosed Nuclei (%): 41%
  Population Tubulin-Different-Phenotype (%): 84%
  Total Cell Count: 134
[8]
  Population Apoptotic (%): 68%
  Population Fragmented Nuclei (%): 22%
  Population Healthy Nuclei (%): 30%
  Population Hoechst High Intensity Objects (%): 20%
  Population Membrane Permeable-Phenotype (%): 75%
  Population Mitochondria Different-Phenotype (%): 100%
  Population Mitotic Cells (%): 31%
  Population Normal (%): 80%
  Population Pyknosed Nuclei (%): 47%
  Population Tubulin-Different-Phenotype (%): 100%
  Total Cell Count: 50
[9]
  Population Apoptotic (%): 50%
  Population Fragmented Nuclei (%): 42%
  Population Healthy Nuclei (%): 51%
  Population Hoechst High Intensity Objects (%): 14%
  Population Membrane Permeable-Phenotype (%): 26%
  Population Mitochondria Different-Phenotype (%): 4%
  Population Mitotic Cells (%): 50%
  Population Normal (%): 85%
  Population Pyknosed Nuclei (%): 6%
  Population Tubulin-Different-Phenotype (%): 44%
  Total Cell Count: 115
[10]
  Population Apoptotic (%): 75%
  Population Fragmented Nuclei (%): 27%
  Population Healthy Nuclei (%): 68%
  Population Hoechst High Intensity Objects (%): 16%
  Population Membrane Permeable-Phenotype (%): 15%
  Population Mitochondria Different-Phenotype (%): 1%
  Population Mitotic Cells (%): 25%
  Population Normal (%): 83%
  Population Pyknosed Nuclei (%): 3%
  Population Tubulin-Different-Phenotype (%): 46%
  Total Cell Count: 123
[11]
  Population Apoptotic (%): 85%
  Population Fragmented Nuclei (%): 39%
  Population Healthy Nuclei (%): 29%
  Population Hoechst High Intensity Objects (%): 18%
  Population Membrane Permeable-Phenotype (%): 33%
  Population Mitochondria Different-Phenotype (%): 55%
  Population Mitotic Cells (%): 14%
  Population Normal (%): 81%
  Population Pyknosed Nuclei (%): 30%
  Population Tubulin-Different-Phenotype (%): 81%
  Total Cell Count: 112
[12]
  Population Apoptotic (%): 83%
  Population Fragmented Nuclei (%): 42%
  Population Healthy Nuclei (%): 37%
  Population Hoechst High Intensity Objects (%): 35%
  Population Membrane Permeable-Phenotype (%): 21%
  Population Mitochondria Different-Phenotype (%): 47%
  Population Mitotic Cells (%): 16%
  Population Normal (%): 64%
  Population Pyknosed Nuclei (%): 19%
  Population Tubulin-Different-Phenotype (%): 65%
  Total Cell Count: 95

Source: ChEMBL document CHEMBL4689842, “EUbOPEN Chemogenomics Library wave 1” (2021)
